Published values of several laboratories.
Protocols differ between the studies behind these lines.
Cell line: HCT-116
Effect on: cell growth or viability

Compound | test | conditions | endpoint | value
COc1ccc(-c2cc(-c3ccc(OC)cc3)c3c(=O)[nH]c(=O)[nH]c3n2)cc1 | MTT | 48 h | IC50 | 6.59 µM
COc1nc(NCc2cn(-c3ccc(C(=O)Nc4ccccc4)cc3)nn2)nc(OC)n1 | MTT | 72 h | IC50 | 0.00087 µM
O=C(O)c1ccccc1Nc1cccc(C(F)(F)F)c1 | CCK-8 | 72 h | GI50 | > 40 µM
COc1cc2ncnc(Nc3ccc4c(c3)/C(=C/c3ccccc3)C(=O)N4C)c2cc1OC | MTT | – | IC50 | 6.67 µM
C=CC(=O)NC1CCN(c2ncc3ncnc(Nc4ccc(Oc5ccc6c(c5)ncn6C)c(C)c4)c3n2)CC1 | – | – | EC50 | 2.6 µM
COc1nc(NCc2cn(-c3ccc(NC(=O)c4ccc([N+](=O)[O-])cc4)cc3)nn2)nc(OC)n1 | MTT | 72 h | IC50 | 0.0578 µM
Cc1ccc(-c2cc(-c3ccc(N(C)C)cc3)c3c(=O)n(C)c(=O)n(C)c3n2)cc1 | MTT | 48 h | IC50 | 12 µM
COc1cccc2c1C(=O)c1c(O)c3c(c(O)c1C2=O)C[C@@](O)(C(=O)CO)C[C@@H]3O[C@H]1C[C@H](N)[C@H](O)[C@H](C)O1 | MTT | 72 h | IC50 | 0.83 µM
Cc1nc(Nc2ccc3c(c2)C(C)(C)C(=O)N3C)c2ccccc2n1 | MTT | – | IC50 | > 50 µM
COc1nc(NCc2cn(-c3ccc(C(=O)Nc4ccc(C(F)(F)F)cc4)cc3)nn2)nc(OC)n1 | MTT | 72 h | IC50 | 0.00141 µM
COc1ccc(-c2cc(-c3ccccc3Cl)c3c(=O)[nH]c(=O)[nH]c3n2)cc1 | MTT | 48 h | IC50 | 13.4 µM
Cc1nc(N(C)c2ccc3c(c2)/C(=C/c2ccccc2Cl)C(=O)N3C)c2ccccc2n1 | MTT | – | IC50 | 4.11 µM
Cc1ccc(-c2cc(-c3ccc(N(C)C)cc3)c3c(=O)[nH]c(=O)[nH]c3n2)cc1 | MTT | 48 h | IC50 | 7.66 µM
Cc1nc(Nc2ccc3c(c2)/C(=C/c2ccccc2C)C(=O)N3C)c2ccccc2n1 | MTT | – | IC50 | 20.6 µM
COc1nc(NCc2cn(-c3ccc(C(=O)Nc4ccc([N+](=O)[O-])cc4)cc3)nn2)nc(OC)n1 | MTT | 72 h | IC50 | 0.059 µM
COc1ccc(-c2cc(-c3c(OC)cccc3OC)c3c(=O)n(C)c(=O)n(C)c3n2)cc1 | MTT | 48 h | IC50 | 5.44 µM
Cc1nc(Nc2ccc3c(c2)/C(=C/c2ccccc2)C(=O)N3Cc2ccccc2)c2ccccc2n1 | MTT | – | IC50 | 3.39 µM
COc1ccc(-c2cc(-c3ccc(C)cc3)nc3[nH]c(=O)[nH]c(=O)c23)cc1OC | MTT | 48 h | IC50 | 19 µM
COc1nc(NCc2cn(-c3ccc(NC(=O)c4ccc(Cl)cc4)cc3)nn2)nc(OC)n1 | MTT | 72 h | IC50 | 0.0338 µM
COc1ccc(-c2cc(-c3ccc(C)cc3)nc3c2c(=O)n(C)c(=O)n3C)cc1OC | MTT | 48 h | IC50 | 20.8 µM
Cc1nc(Nc2ccc3c(c2)C(C)(C)C(=O)N3)c2ccccc2n1 | MTT | – | IC50 | > 50 µM
COc1nc(NCc2cn(-c3ccc(C(=O)Nc4ccc(C)cc4)cc3)nn2)nc(OC)n1 | MTT | 72 h | IC50 | 0.0276 µM
COc1cc2ncnc(N(C)c3ccc4c(c3)/C(=C/c3ccccc3)C(=O)N4C)c2cc1OC (mixture of isomers) | MTT | – | IC50 | 6.91 µM
CC(=NNC(=O)COc1ccc2c(C)c(Cc3ccccc3)c(=O)oc2c1C)c1ccc(Br)cc1 | MTT | 100 µg/mL | viability | 33.6%
C=CC(=O)c1cccnc1Nc1cccc(C(F)(F)F)c1 | CCK-8 | 72 h | GI50 | 34.9 µM
Cc1ccc(-c2cc(-c3ccc(Cl)c(F)c3)c3c(=O)n(C)c(=O)n(C)c3n2)cc1 | MTT | 48 h | IC50 | 21.4 µM
